From ChEMBL document CHEMBL4152200, “Targeting the entrance channel of NNIBP: Discovery of diarylnicotinamide 1,4-disubstituted 1,2,3-triazoles as novel HIV-1 NNRTIs with high potency against wild-type and E138K mutant virus” (Eur J Med Chem, 2018)

Assays:
[1] = test system: Human immunodeficiency virus 1; experiment: Antiviral activity against wild-type HIV-1 3B infected in human MT4 cells assessed as inhibition of viral replication after 5 days by MTT assay; type: functional, organism-based; settings: Human immunodeficiency virus 1, 3B, MT4, 120 h
[2] = test system: Human immunodeficiency virus 1; experiment: Antiviral activity against HIV-1 RES056 harboring reverse transcriptase K103N/Y181C double mutant infected in human MT4 cells assessed as inhibition of viral replication after 5 days by MTT assay; type: functional, organism-based; settings: Human immunodeficiency virus 1, RES056, MT4, 120 h
[3] = test system: MT4; experiment: (§1) Cytotoxicity against human MT4 cells assessed as decrease in cell viability after 5 days by MTT assay; type: cell-based; settings: mt4, 120 h
How it was run: (§2)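 Mock-infected MT-4 cells, exponentially growing, seeded with compound in culture medium without virus; run in parallel with the antiviral assay. Viability read spectrophotometrically by MTT reduction five days later.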

[4] = test system: Human immunodeficiency virus 1; experiment: Antiviral activity against HIV1 harboring reverse transcriptase L100I mutant infected in human MT4 cells assessed as inhibition of viral replication after 5 days by MTT assay; type: functional, organism-based; settings: Human immunodeficiency virus 1, MT4, 120 h
[5] = test system: Human immunodeficiency virus 1; experiment: Antiviral activity against HIV1 harboring reverse transcriptase K103N mutant infected in human MT4 cells assessed as inhibition of viral replication after 5 days by MTT assay; type: functional, organism-based; settings: Human immunodeficiency virus 1, MT4, 120 h
[6] = test system: Human immunodeficiency virus 1; experiment: Antiviral activity against HIV1 harboring reverse transcriptase E138K mutant infected in human MT4 cells assessed as inhibition of viral replication after 5 days by MTT assay; type: functional, organism-based; settings: Human immunodeficiency virus 1, MT4, 120 h
[7] = test system: Human immunodeficiency virus 1; experiment: Antiviral activity against HIV1 harboring reverse transcriptase Y181C mutant infected in human MT4 cells assessed as inhibition of viral replication after 5 days by MTT assay; type: functional, organism-based; settings: Human immunodeficiency virus 1, MT4, 120 h
[8] = test system: Human immunodeficiency virus 1; experiment: Antiviral activity against HIV1 harboring reverse transcriptase Y188L mutant infected in human MT4 cells assessed as inhibition of viral replication after 5 days by MTT assay; type: functional, organism-based; settings: Human immunodeficiency virus 1, MT4, 120 h
How it was run: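 MT-4 cells in exponential growth, resuspended into wells holding HIV-1 stock (IIIB, RES056 K103N/Y181C, F227L/V106A, L100I, K103N, E138K, Y181C or Y188L) at 100–300 CCID₅₀, or into mock-infected wells. Viability read by MTT reduction to formazan, measured spectrophotometrically 5 days post-infection. EC₅₀ is the concentration giving 50% protection against virus-induced cytotoxicity.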

[9] = test system: Human immunodeficiency virus 1; experiment: Antiviral activity against HIV1 harboring reverse transcriptase F227L/V106A double mutant infected in human MT4 cells assessed as inhibition of viral replication after 5 days by MTT assay; type: functional, organism-based; settings: Human immunodeficiency virus 1, MT4, 120 h
[10] = test system: Human immunodeficiency virus 1; experiment: Resistance factor, ratio of EC50 for HIV1 harboring reverse transcriptase L100I mutant to EC50 for wild-type HIV-1 3B; type: functional
How it was run: (§3)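 Resistance fold is EC₅₀ against the mutant strain divided by EC₅₀ against WT IIIB. Both EC₅₀ values come from the 5-day MTT protection assay in MT-4 cells infected with 100–300 CCID₅₀ of virus.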

[11] = test system: Human immunodeficiency virus 1; experiment: Resistance factor, ratio of EC50 for HIV1 harboring reverse transcriptase K103N mutant to EC50 for wild-type HIV-1 3B; type: functional; how it was run: as §3
[12] = test system: Human immunodeficiency virus 1; experiment: Resistance factor, ratio of EC50 for HIV1 harboring reverse transcriptase E138K mutant to EC50 for wild-type HIV-1 3B; type: functional; how it was run: as §3
[13] = test system: Human immunodeficiency virus 1; experiment: Resistance factor, ratio of EC50 for HIV1 harboring reverse transcriptase Y181C mutant to EC50 for wild-type HIV-1 3B; type: functional; how it was run: as §3
[14] = test system: Human immunodeficiency virus 1; experiment: Resistance factor, ratio of EC50 for HIV1 harboring reverse transcriptase Y188L mutant to EC50 for wild-type HIV-1 3B; type: functional; how it was run: as §3
[15] = test system: Human immunodeficiency virus 1; experiment: Resistance factor, ratio of EC50 for HIV1 harboring reverse transcriptase F227L/V106A mutant to EC50 for wild-type HIV-1 3B; type: functional; how it was run: as §3
[16] = Selectivity index, ratio of CC50 for human MT4 cells to EC50 for HIV1 harboring reverse transcriptase L100I mutant; type: toxicity; settings: read-out: Ratio CC50/EC50
How it was run: (§4)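 SI is CC₅₀ divided by EC₅₀, both by MTT after 5 days in MT-4 cells. CC₅₀ comes from mock-infected cultures run in parallel and is the concentration reducing their viability by 50%. EC₅₀ comes from cultures infected with the given mutant strain at 100–300 CCID₅₀.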

[17] = Selectivity index, ratio of CC50 for human MT4 cells to EC50 for HIV1 harboring reverse transcriptase K103N mutant; type: toxicity; settings: read-out: Ratio CC50/EC50; how it was run: as §4
[18] = Selectivity index, ratio of CC50 for human MT4 cells to EC50 for HIV1 harboring reverse transcriptase E138K mutant; type: toxicity; settings: read-out: Ratio CC50/EC50; how it was run: as §4
[19] = Selectivity index, ratio of CC50 for human MT4 cells to EC50 for HIV1 harboring reverse transcriptase Y181C mutant; type: toxicity; settings: read-out: Ratio CC50/EC50; how it was run: as §4
[20] = Selectivity index, ratio of CC50 for human MT4 cells to EC50 for HIV1 harboring reverse transcriptase Y188L mutant; type: toxicity; settings: read-out: Ratio CC50/EC50; how it was run: as §4
[21] = Selectivity index, ratio of CC50 for human MT4 cells to EC50 for HIV1 harboring reverse transcriptase F227L/V106A mutant; type: toxicity; settings: read-out: Ratio CC50/EC50; how it was run: as §4
[22] = test system: Human immunodeficiency virus 1; experiment: Antiviral activity against wild-type HIV-1 NL4-3 infected in human TZM-bl cells assessed as inhibition of viral replication after 2 days by bright Glo-luciferase reporter gene assay; type: functional, organism-based; settings: Human immunodeficiency virus 1, NL4-3, TZM-bl, 48 h
How it was run: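 TZM-bl cells infected with 800 TCID₅₀ of NL4-3 in the presence of a range of compound concentrations; single-round infection. After 2 days medium removed, Bright-Glo added and luminescence read. EC₅₀ is the concentration giving a 50% fall in relative light units relative to virus-control wells. Mean ± SD from at least triplicate.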

[23] = test system: TZM; experiment: Cytotoxicity against human TZM-bl cells by CytoTox-Glo reagent-based assay; type: cell-based
How it was run: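 TZM-bl cells exposed to compound at various concentrations. Cytotoxicity measured by CytoTox-Glo assay.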

[24] = Selectivity index, ratio of CC50 for human TZM-bl cells to EC50 for wild-type HIV-1 NL4-3 infected in human TZM-bl cells; type: toxicity, cell-based; settings: read-out: Ratio CC50/EC50
How it was run: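 SI is CC₅₀ divided by EC₅₀ in TZM-bl cells. CC₅₀ from CytoTox-Glo assay, averaged from two independent tests. EC₅₀ from single-round infection with 800 TCID₅₀ NL4-3, luciferase luminescence read at 2 days and expressed relative to virus controls.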

[25] = biological target: Human immunodeficiency virus type 1 reverse transcriptase (Human immunodeficiency virus 1, UniProt Q72547); experiment: Inhibition of wild-type HIV1 reverse transcriptase assessed as decrease in digoxigenin and biotin-dUTP incorporation in to DNA using poly(A)/oligo(dT)15 as template/primer after 1 hr by ELISA
How it was run: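 Kit ELISA on wild-type HIV-1 RT with poly(A)·oligo(dT)15 as template/primer and digoxigenin- and biotin-labelled dUTP. Incorporated label detected with peroxidase-conjugated anti-digoxigenin antibody and ABTS substrate. IC₅₀ is the concentration inhibiting biotin-dUTP incorporation by 50%.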

[26] = Selectivity index, ratio of CC50 for human MT4 cells to EC50 for wild-type HIV1 3B; type: toxicity; settings: read-out: Ratio CC50/EC50
How it was run: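 Wild-type HIV-1 IIIB at 100–300 CCID50 added to MT-4 cells with compound, with mock-infected wells in parallel. MTT viability was read at day 5. […] SI = CC50/EC50.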

[27] = as §1; type: cell-based; settings: MT4 cells; how it was run: as §2

SMILES | EC50 [1] [nM] | EC50 [2] [nM] | CC50 [3] [nM] | EC50 [4] [nM] | EC50 [5] [nM] | EC50 [6] [nM] | EC50 [7] [nM] | EC50 [8] [nM] | EC50 [9] [nM] | Ratio EC50 [10] | Ratio EC50 [11] | Ratio EC50 [12] | Ratio EC50 [13] | Ratio EC50 [14] | Ratio EC50 [15] | selectivity ratio [16] | selectivity ratio [17] | selectivity ratio [18] | selectivity ratio [19] | CC50 [23] [nM] | also measured
Cc1cc(C)c(Oc2cc(Nc3ccc(C#N)cc3)ncc2C(=O)NCc2cn(CC(=O)N3CCOCC3)nn2)c(C)c1 | 20 | 15700 | 181000 | 6130 | 380 | 27 | 240 | 7160 | 610 | 306.5 | 19 | 1.4 | 12 | 358 | 30.5 | 30 | 473 | 6800 | 761 | > 215000 | selectivity ratio [20]: 25; selectivity ratio [21]: 297; EC50 [22]: 20 nM; selectivity ratio [24]: > 10.8; IC50 [25]: 1570 nM
Cc1cc(C)c(Oc2cc(Nc3ccc(C#N)cc3)ncc2C(=O)NCc2cn(CC(=O)N3CCCC3)nn2)c(C)c1 | 20 | 1430 | 58100 | 960 | 270 | 14 | 85 | 1480 | 240 | 48 | 13.5 | 0.7 | 4.3 | 74 | 12 | 60 | 214 | 4190 | 686 | > 221000 | selectivity ratio [26]: 2900; selectivity ratio [20]: 39; selectivity ratio [21]: 245; EC50 [22]: 24 nM; selectivity ratio [24]: > 9.2; IC50 [25]: 2700 nM
O=C1Nc2ccc(Cl)cc2[C@@](C#CC2CC2)(C(F)(F)F)O1 [EFAVIRENZ] | – | – | – | – | – | – | – | – | – | – | – | – | – | – | – | – | – | – | – | – | CC50 at 120 h [27]: > 6340 nM
Cc1ccnc2c1NC(=O)c1cccnc1N2C1CC1 [NEVIRAPINE] | 260 | > 15000 | – | – | – | – | – | – | – | – | – | – | – | – | – | – | – | – | – | – | CC50 at 120 h [27]: > 15000 nM
Cc1cc(/C=C/C#N)cc(C)c1Nc1ccnc(Nc2ccc(C#N)cc2)n1 [RILPIVIRINE] | – | – | – | – | – | – | – | – | – | – | – | – | – | – | – | – | – | – | – | > 341000 | –
